Source: PubChem
A selection: hits, their analogues and other compounds. The true share with any hit is near 1.8%.
M5 PAM – potentiates acetylcholine response at human M5 receptor. hit rate 0.3% among 360,000. activation, % at 3 µM. P08912. CHO-K1 hM5, Fluo-8 calcium, ACh EC20 PAM; 0% = ACh EC20, 100% = ACh EC100;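 active means activation above the run cutoff, the mean activation of all test compounds plus 3 SD, cut at about 18% in these data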
Target sequence (P08912 whole entry, looked up): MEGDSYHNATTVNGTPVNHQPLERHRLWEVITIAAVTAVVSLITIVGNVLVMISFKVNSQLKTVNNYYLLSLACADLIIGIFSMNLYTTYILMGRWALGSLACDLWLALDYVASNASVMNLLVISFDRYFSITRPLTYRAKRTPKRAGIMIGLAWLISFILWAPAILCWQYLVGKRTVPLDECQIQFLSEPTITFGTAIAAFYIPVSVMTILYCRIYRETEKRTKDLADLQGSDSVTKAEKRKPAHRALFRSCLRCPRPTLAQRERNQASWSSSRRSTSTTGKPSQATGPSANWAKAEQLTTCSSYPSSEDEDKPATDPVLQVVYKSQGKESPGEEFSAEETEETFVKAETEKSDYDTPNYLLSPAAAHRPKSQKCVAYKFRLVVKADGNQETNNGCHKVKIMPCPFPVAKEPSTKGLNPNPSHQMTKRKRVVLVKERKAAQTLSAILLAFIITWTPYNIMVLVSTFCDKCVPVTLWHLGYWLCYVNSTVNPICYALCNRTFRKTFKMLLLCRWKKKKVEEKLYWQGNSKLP
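system = human M5 receptor in CHO-K1 cells | reagent = EC20 acetylcholine as agonist stimulus | compound dosing = single-point, 3 µM nominal | incubation = Fluo-8 loading 80 min at 37 °C plus 30 min room temperature | detection = Fluo-8 calcium dye fluorescence, kinetic read | benchmarks = low control EC20 acetylcholine (0%), high control EC100 acetylcholine (100%)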
M5 antag – antagonists of human muscarinic M5 receptor (CHRM5) | P08912 | CHO-hM5 cells, Fluo-8 calcium fluorescence, ACh EC80 | inhibition, % at 3 µM | hit rate 0.59% among 360,000;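 active means inhibition above a per-plate cutoff, the mean of that plate's test compounds plus 3 SD, cut at about 27% in these data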;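 further: 0% = acetylcholine EC80 with DMSO and 100% = DMSO without agonist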
CHRM4 agonist – agonists of human muscarinic M4 receptor (CHRM4); hit rate 0.14% among 360,000; activation, % at 3 µM; P08173; CHO-K1 hM4/Gqi5, Fluo-8 calcium fluorescence; vehicle 0%, full acetylcholine response 100%;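 active means activation above the run mean over all test wells plus 3 SD, cut at about 32% in these data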;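 further: peak over basal fluorescence ratio per well then scaled between controls; 0% = DMSO wells and 100% = acetylcholine at EC100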
CHRM4 PAM – CHRM4 positive allosteric modulation; CHO-K1 hM4/Gqi5, Fluo-8 calcium fluorescence, ACh EC20; 0% = ACh EC20, 100% = maximal ACh; activation, % at 3 µM; hit rate 0.4% among 360,000; AID 624126;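 active means activation above its plate's cutoff, the mean activation of sample wells plus 3 SD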
M5 ag – CHRM5 agonism in calcium assay | activation, % at 3 µM | hit rate 0.19% among 360,000 | CHO-K1 hM5 cells, Fluo-8 calcium fluorescence; 0% DMSO wells, 100% maximal acetylcholine response | P08912 | AID 624037;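 active means activation above the run's mean over test compounds plus 3 SD, cut at about 23% in these data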;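 further: signal is peak over basal fluorescence ratio across the kinetic read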
CHRM4 antagonist – CHRM4 antagonism in calcium assay; P08173; inhibition, % at 3 µM; CHO-hM4 cells, ACh EC80, Fluo-8 calcium fluorescence; hit rate 0.73% among 360,000;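 active means inhibition above its plate's cutoff, the mean inhibition of sample wells plus 3 SD, cut at about 27% in these data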;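 further: 0% = acetylcholine EC80 with DMSO and 100% = DMSO without agonist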
Starred values were filed as active, the others as inactive.

`O=C(O)c1ccccc1O` gave M5 PAM -14, M5 antag -9, CHRM4 agonist 2, CHRM4 PAM 13, M5 ag 26* and CHRM4 antagonist -26.
`CCNC(=O)C1CCCN(C(=O)c2cccc3ccccc23)CC1` (configuration not stated) gave M5 PAM 1, M5 antag -1, CHRM4 agonist 0, CHRM4 PAM -1, M5 ag 0 and CHRM4 antagonist -5.
`CC(=O)C(=Cc1ccc(Cl)cc1)C(=O)c1ccccc1` gave M5 PAM 22*, M5 antag 2, CHRM4 agonist 2, CHRM4 PAM -13, M5 ag -7 and CHRM4 antagonist 24.
For CN(C)/C=C1\C=C2C(=O)c3ccccc3N2C1=O the results were M5 PAM -23, M5 antag 25, CHRM4 agonist 65*, CHRM4 PAM -30, M5 ag 110* and CHRM4 antagonist 10.
`COc1ccc2ccccc2c1-c1sc(Nc2ccccc2)n[n+]1-c1ccc(F)cc1` gave M5 PAM -33, M5 antag 35*, CHRM4 agonist 32*, CHRM4 PAM -8, M5 ag 28* and CHRM4 antagonist 9.
`CCOC(=O)c1ccc(NC(=S)N2CCCC(C(=O)OCC)C2)cc1` (configuration not stated) gave M5 PAM -6, M5 antag 17, CHRM4 agonist 3, CHRM4 PAM -3, M5 ag 23 and CHRM4 antagonist 5.
For CC(C)Oc1ccc(OCCn2c(S(=O)(=O)O)nc3c(N)ncnc32)cc1 the results were M5 PAM 10, M5 antag -1, CHRM4 agonist 0, CHRM4 PAM 3, M5 ag 0 and CHRM4 antagonist -14.
CCOC(=O)c1c(NC(=O)CSc2nnc(-c3ccc(C)cc3)o2)sc(C(C)=O)c1C was read as M5 PAM -5, M5 antag 18, CHRM4 agonist 1, CHRM4 PAM 17, M5 ag -1 and CHRM4 antagonist -7.
Screening COc1ccc(NC(=O)C2(C)Cc3c(-c4ccccc4)ccnc3O2)cc1OC (configuration not stated) returned M5 PAM -4, M5 antag 2, CHRM4 agonist 7, CHRM4 PAM -1, M5 ag 1 and CHRM4 antagonist -10.
CC(C)(C)C(O)(CC#CCN1CCCC1)c1ccccc1 (configuration not stated) was read as M5 PAM -33, M5 antag 34*, CHRM4 agonist 1, CHRM4 PAM -22, M5 ag -13 and CHRM4 antagonist 22.
`CCOC(=O)C(NC(=O)c1ccc(OC)cc1)(OCC1(CC)COC1)C(F)(F)F` (configuration not stated) gave M5 PAM 11, M5 antag -12, CHRM4 agonist 0, CHRM4 PAM 18*, M5 ag -2 and CHRM4 antagonist -7.
For CC[C@]12c3[nH]c4ccc(OC)cc4c3CCN1C(=O)C(CC(=O)NC(C)(C)C)C[C@@H]2C(=O)N1CCN(C(=O)c2ccco2)CC1 (some centres not stated) the results were M5 PAM 1, M5 antag -2, CHRM4 agonist 0, CHRM4 PAM 6, M5 ag 0 and CHRM4 antagonist -6.
CC(=O)[C@@]1(O)CCC2C3C=CC4=CC(=O)CC[C@]4(C)C3CC[C@@]21C (some centres not stated) was read as M5 PAM 1, M5 antag 2, CHRM4 agonist 2, CHRM4 PAM 7, M5 ag 1 and CHRM4 antagonist 4.
Screening CC(C)(C)n1nnnc1C(c1ccnc2ccccc12)N1CCN(C/C=C/c2ccccc2)CC1 (configuration not stated) returned M5 PAM -16, M5 antag 7, CHRM4 agonist 3, CHRM4 PAM -2, M5 ag -7 and CHRM4 antagonist 0.
For COc1cccc(CNC(=O)Cn2nc(C)c([N+](=O)[O-])c2C)c1 the results were M5 PAM 21*, M5 antag -8, CHRM4 agonist 0, CHRM4 PAM 5, M5 ag 1 and CHRM4 antagonist -20.
